Screening results (PubChem BioAssay)
Only some compounds are listed: those with a hit (about 3.9% of all), similar ones and a draw of the others.
ABCB6 inh 2: blocks the human ABCB6 transporter; fluorescence ratio to DMSO, % at 10 µM; hit rate 0.19% among 360,000; Q9NP58; AID 602162; K562-ABCB6 porphyrin accumulation, flow cytometry, 1 h; stronger effect = lower value;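 active means fluorescence ratio to DMSO below 75%, the collection mean minus 3 SD; inconclusive means too few cells collected in the well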;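 further: signal is porphyrin accumulated inside mitochondria; 100% equals median channel fluorescence of DMSO control wells; lower ratio means ABCB6 inhibition with less porphyrin fluorescence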
Target sequence (Q9NP58 whole entry, looked up): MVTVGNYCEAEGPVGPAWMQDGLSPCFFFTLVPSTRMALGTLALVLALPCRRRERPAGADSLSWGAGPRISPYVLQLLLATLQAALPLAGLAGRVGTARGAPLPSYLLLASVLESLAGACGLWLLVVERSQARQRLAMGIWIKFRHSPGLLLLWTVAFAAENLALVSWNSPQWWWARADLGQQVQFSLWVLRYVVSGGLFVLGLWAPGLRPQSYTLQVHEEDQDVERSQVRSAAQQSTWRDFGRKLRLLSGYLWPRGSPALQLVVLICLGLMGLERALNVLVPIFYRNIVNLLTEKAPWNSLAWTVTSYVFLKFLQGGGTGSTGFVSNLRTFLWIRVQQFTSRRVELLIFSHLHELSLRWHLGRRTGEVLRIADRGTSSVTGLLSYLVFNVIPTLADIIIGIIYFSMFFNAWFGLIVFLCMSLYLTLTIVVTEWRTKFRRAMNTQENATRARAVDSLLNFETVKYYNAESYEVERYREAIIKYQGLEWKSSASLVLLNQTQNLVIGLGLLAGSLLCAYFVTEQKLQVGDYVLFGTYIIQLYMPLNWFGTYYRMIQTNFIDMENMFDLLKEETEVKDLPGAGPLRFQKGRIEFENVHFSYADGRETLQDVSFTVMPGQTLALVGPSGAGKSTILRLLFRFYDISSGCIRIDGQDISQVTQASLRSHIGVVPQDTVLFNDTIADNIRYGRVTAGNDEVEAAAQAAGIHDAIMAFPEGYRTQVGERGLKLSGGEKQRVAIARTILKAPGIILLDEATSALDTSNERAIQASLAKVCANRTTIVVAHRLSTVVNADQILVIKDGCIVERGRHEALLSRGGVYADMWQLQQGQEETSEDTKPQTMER
SR-BI DiI-HDL act: activators of SR-BI mediated HDL lipid uptake; CHO ldlA[mSR-BI] cells, DiI-HDL uptake fluorescence, 3 h; 100 = double the neutral-control signal; hit rate 0.096% among 320,000; activation, % at 12.5 µM;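 active means mean replicate activation of at least 60% and every replicate at or above 60%; inconclusive means mean or all-replicate condition met, but not both; inactive means mean below 60% and not all replicates reaching 60%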;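 further: 0% = median plate neutral-control signal and 100% = twice that signal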
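Test system: SR-BI-overexpressing, LDLR-lacking CHO cells. Measured by: DiI fluorescence, bottom read. Medium: Ham's F12 with 0.5% BSA, HEPES 25 mM, pH 7.4. Timing: 3 h uptake period with compound, 37 °C.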
FXN GAA850 act: activators of GAA850 frataxin (FXN) promoter; AID 540364; hit rate 0.56% among 360,000; activation, % at 6 µM; HEK293 lucGAA850 FXN promoter luciferase reporter, 24 h; percent of 10 µM SAHA response;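 active means activation above the average of all compounds screened plus 3 SD, cutoff fixed separately per campaign, cut at about 7.5% in these data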;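 further: 0% = DMSO wells and 100% = 10 µM SAHA wells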
HIF act: HIF pathway transcriptional activation | hit rate 0.32% among 300,000 | U2OS HRE-luciferase reporter, luminescence; normalized: DMSO 0%, desferrioxamine 100% | AID 1910 | activation, % at 7.5 µM (by protocol);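 active means mean activation of at least 10% of the iron chelator positive control signal, with at least half of replicates also reaching 10%; inconclusive means mean and replicate majority disagree about reaching 10%; inactive means mean and most replicates under 10%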
SR-BI HDL uptake: mouse SR-BI HDL lipid transfer inhibition | Q61009 | ldlA[mSR-BI] CHO cells, DiI-HDL uptake fluorescence, 3 h | inhibition, % at 12.5 µM | hit rate 0.96% among 320,000;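 active means mean replicate inhibition of at least 70% and a set share of replicates each scoring 70 or more; inconclusive means meets just one of the two criteria; inactive means fails both criteria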;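 further: 0% = median of neutral control wells and 100% = median of positive control wells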
AHR act: human AHR activation. AHR-responsive luciferase reporter cells, luminescence. activation, % at 5 µM. hit rate 2.5% among 320,000. AID 2796; in the data active means activation above about 47%;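 further: 0% = vehicle wells and 100% = reference agonist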
An asterisk follows results filed as active; ? = inconclusive; . = not tested or not shown.

SMILES	ABCB6 inh 2	SR-BI DiI-HDL act	FXN GAA850 act	HIF act	SR-BI HDL uptake	AHR act
CC(=O)N1C(=O)C(=C2C=C(C)OC(C)=C2)c2ccccc21	88	1	0	0	-1	55*
CCCc1ccc(-c2cc(C(=O)NN3CCOCC3)c3ccccc3n2)cc1	100	-40	8.3*	2	40	0
CCn1c(C)cc(/C=C2\NC(=O)N(Cc3ccc(Cl)cc3)C2=O)c1C	107	-25	0	0	25	42
Cc1cc(C)cc(NC(=O)c2sc3nc(C)cc(C)c3c2N)c1	98	-67	6	3	67	-11
Cc1ccc(O)c(NC(=S)NC(=O)c2ccccc2Cl)c1	99	-12	-1	1	12	60*
CCc1ccc2[nH]c3nc(C)cc(C)c3c(=O)c2c1	92	-9	5	3	9	48*
Cc1ccc(C(=O)NC(=S)Nc2c(C)ccc3nsnc23)cc1	97	-9	2	-4	9	94*
CC(/C=C/c1ccccc1)=N/NC(=O)c1nc2nc(C)cc(C)n2n1	94	-6	2	1	6	5
CCOC(=O)C1CCN(C(=O)Nc2cccc(Cl)c2)CC1	96	11	1	0	-11	0
Cc1cc(C(=O)Nc2ccccc2C)c2ccccc2n1	100	6	1	-27	-6	12
CC1=CCC(/C=N\Nc2nnc3c(n2)[nH]c2ccccc23)CC1 (configuration not stated)	.	.	.	3	.	55*
CCc1nc2ccc(C(=O)Nc3ccc(NC(C)=O)cc3)cc2nc1CC	83	-83	0	-1	83*	-2
O=C(Nc1cccc2ccccc12)N1CC=C(c2ccccc2)CC1	100	13	1	-1	-13	54*
COc1ccc(C(=O)Nc2nnc(-c3cccs3)s2)cc1	95	20	1	3	-20	67*
COc1cccc(/C=N/Nc2nc3ccccc3[nH]2)c1O	94	.	-9	11*	.	60*
CCSc1ncc(/C=N/Nc2ccc([N+](=O)[O-])cc2)n1C	100	-66	0	3	66	-7
Oc1ccc2ccccc2c1C=NCc1ccccc1	96	.	-2	.	.	56*
Cc1ccc(C)c(OCC(O)CN2CCCCC2C)c1 (configuration not stated)	113	7	-2	0	-7	48*
CS(=O)(=O)Nc1cccc(NC(=O)C2Cc3c(-c4ccco4)ccnc3O2)c1 (configuration not stated)	98	.	-2	.	.	.
Cc1ccc(C(F)(F)F)cc1NC(N)=S	104	-77	-1	0	77*	1
CCCCCNc1nc(NCCCO)c(C#N)c2c1CN(C)CC2	95	14	0	0	-14	58*
O=C(NCC(c1cccs1)N1CCOCC1)c1cc(-c2ccc(F)cc2)nc2ccccc12 (configuration not stated)	98	-84	-2	-1	84*	6
O=C(CCCCO)CCCCCCCC[C@H]1N[C@H](CO)[C@H](O)[C@@H]1O[C@@H]1O[C@H](CO)[C@@H](O)[C@H](O)[C@H]1O	94	15	0	0	-15	-1
O=C(N/N=C/c1ccc([N+](=O)[O-])o1)c1ccccc1-n1cccc1	95	-15	-2	1	15	10
O=S(=O)(c1ccc(S(=O)(=O)N2CCCC2)cc1)N1CCCCCC1	98	10	0	0	-10	1
SMILES	ABCB6 inh 2	SR-BI DiI-HDL act	FXN GAA850 act	HIF act	SR-BI HDL uptake	AHR act
O=C(O)c1cccc(N/N=C/c2cn(-c3ccccc3)nc2-c2cccs2)c1	98	-7	7	4	7	54*
Clc1cccc(-c2nnc(-c3ccno3)o2)c1	98	15	0	0	-15	-1
CCCCNC(=O)N(O)C1N(/N=C/c2ccco2)C(=S)SC1(C)C (configuration not stated)	97	8	0	.	-8	0
CC(C)OC(=O)c1c(NC(=O)Cn2cnc([N+](=O)[O-])n2)sc2c1CCCC2	96	.	-2	0	75*	1
O=C(Nc1cccc(Cl)c1)Nc1nc(-c2ccccc2)cs1	91	-76	1	-1	76*	17
CS(=O)(=O)c1ncc(Cl)c(C(=O)Nc2ccc(N3CCOCC3)cc2)n1	93	9	-5	1	-9	-5
O=C(Nc1nccs1)C1CC(=O)N(c2ccc(F)cc2)C1 (configuration not stated)	97	.	1	0	.	-1
FC(F)(F)c1ccc(C2[C@H]3CN(Cc4cccnc4)[C@H](c4ccccc4)C34CC2(c2cccnc2)C4)cc1 (some centres not stated)	93	50	-4	0	-50	5
Cc1c(C(=O)N(Cc2ccccc2)C(C)C)cnn1-c1ccccc1	92	-26	0	-1	26	1
C/C(=N\NC(=O)c1c(Br)c(C)nn1C)c1ccc(NC(=O)C(C)Oc2ccc(Cl)cc2C)cc1 (configuration not stated)	187	-76	2	0	76*	14
O=C(/C=C(\O)c1ccccc1)C(=O)NNC(=O)c1ccccc1	99	-44	3	3	44	4
O=C1C(Cl)=C(N2CCN(c3ccccc3[N+](=O)[O-])CC2)C(=O)c2ccccc21	132	0	4	.	0	71*
N#Cc1nc(-c2ccco2)oc1NCCCn1ccnc1	99	3	1	0	-3	70*
O=C(N/N=C/c1ccc2cccc(OCc3ccccc3)c2n1)c1ccc(Br)cc1	94	-62	0	1	62	69*
CCCCc1cc(=O)oc2cc(C)cc(OCC(=O)NCc3ccncc3)c12	96	-6	-1	-1	6	56*
COC(=O)c1ccc(/C=N/n2cnnc2)cc1	103	4	1	0	-4	1
Cc1nc(N)sc1N=Nc1ccc(F)cc1	84	-28	9.7*	0	28	1
C=CCc1c(C)nc(-c2ccccc2)nc1N/N=C/c1ccccc1	108	-61	0	0	61	33
Nc1c(C(=O)N2CCCCCC2)oc2ccccc12	87	23	4	-1	-23	73*
COc1ccc(CNc2ccc(S(=O)(=O)N3CCN(C)CC3)cn2)cc1OC	100	47	1	1	-47	0
O=C(CN1c2ccccc2Sc2ccccc21)N/N=C/c1ccc([N+](=O)[O-])cc1	96	-16	3	-1	16	1
Cc1ccc(NC(=O)CCc2c(C)nn(-c3ccc(N4CCCCC4)nn3)c2C)cc1F	108	-53	5	4	53	7
COc1ccccc1Nc1ncccc1[N+](=O)[O-]	98	13	1	0	-13	53*
CCn1nc(NS(=O)(=O)c2ccc(NC(C)=O)cc2)c2cc3cccc(C)c3nc21	101	14	1	51*	-14	2
